Results: ChEMBL document CHEMBL1268956, “3-Urea-1-(phenylmethyl)-pyridones as novel, potent, and selective EP3 receptor antagonists” (Bioorg Med Chem Lett, 2010)

What was measured:
[1] = target: Prostaglandin E2 receptor EP2 subtype (Homo sapiens, UniProt P43116); experiment: Displacement of radioligand from human EP2 receptor
[2] = target: Prostaglandin E2 receptor EP4 subtype (Homo sapiens, UniProt P35408); experiment: Displacement of radioligand from human EP4 receptor
[3] = target: Prostaglandin G/H synthase 1 (Homo sapiens, UniProt P23219); experiment: Inhibition of human COX1 in human whole blood by ELISA; format: tissue-based
Outline: (§1)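 Human whole blood; COX1 and COX2 inhibition read out in ELISA format.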

[4] = target: T1, Prostaglandin E2 receptor EP1 subtype (Homo sapiens, UniProt P34995); experiment: Displacement of radioligand from human EP1 receptor
T1 sequence (P34995 whole entry): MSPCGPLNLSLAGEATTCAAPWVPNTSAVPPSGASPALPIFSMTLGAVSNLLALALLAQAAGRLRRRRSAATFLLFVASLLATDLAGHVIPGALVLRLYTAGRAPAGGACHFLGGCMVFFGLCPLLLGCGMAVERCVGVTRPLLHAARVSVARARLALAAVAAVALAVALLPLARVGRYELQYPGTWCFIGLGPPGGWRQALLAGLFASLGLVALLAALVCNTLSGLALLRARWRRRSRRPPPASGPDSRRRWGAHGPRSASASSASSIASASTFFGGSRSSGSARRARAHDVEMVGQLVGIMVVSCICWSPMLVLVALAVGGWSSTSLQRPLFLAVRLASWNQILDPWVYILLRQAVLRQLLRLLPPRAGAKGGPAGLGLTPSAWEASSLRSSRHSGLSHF

[5] = target: T2, Prostaglandin G/H synthase 2 (Homo sapiens, UniProt P35354); experiment: Inhibition of human COX2 in human whole blood by ELISA; format: tissue-based; outline: as §1
T2 sequence (P35354 whole entry): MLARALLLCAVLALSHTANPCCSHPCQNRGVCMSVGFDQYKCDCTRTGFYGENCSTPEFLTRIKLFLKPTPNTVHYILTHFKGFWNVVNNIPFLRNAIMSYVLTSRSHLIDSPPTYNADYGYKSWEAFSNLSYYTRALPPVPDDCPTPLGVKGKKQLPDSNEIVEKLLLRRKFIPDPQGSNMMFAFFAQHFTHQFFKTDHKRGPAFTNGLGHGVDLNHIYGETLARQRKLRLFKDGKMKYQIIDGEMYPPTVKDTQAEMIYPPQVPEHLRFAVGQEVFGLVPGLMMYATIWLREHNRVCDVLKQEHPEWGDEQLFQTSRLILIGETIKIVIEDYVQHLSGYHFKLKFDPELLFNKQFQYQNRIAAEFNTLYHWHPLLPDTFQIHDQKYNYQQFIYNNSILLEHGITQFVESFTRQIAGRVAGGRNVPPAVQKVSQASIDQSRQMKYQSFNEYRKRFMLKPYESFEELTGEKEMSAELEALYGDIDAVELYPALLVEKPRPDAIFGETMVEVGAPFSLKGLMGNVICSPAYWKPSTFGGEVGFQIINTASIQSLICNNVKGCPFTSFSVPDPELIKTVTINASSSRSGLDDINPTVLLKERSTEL

[6] = target: T3, Prostaglandin E2 receptor EP3 subtype (Homo sapiens, UniProt P43115); experiment: Antagonist activity at human EP3 receptor expressed in human U2OS cells assessed as inhibition of PGE2-induced intracellular calcium mobilization by FLIPR assay; format: functional, cell-based
T3 sequence (P43115 whole entry): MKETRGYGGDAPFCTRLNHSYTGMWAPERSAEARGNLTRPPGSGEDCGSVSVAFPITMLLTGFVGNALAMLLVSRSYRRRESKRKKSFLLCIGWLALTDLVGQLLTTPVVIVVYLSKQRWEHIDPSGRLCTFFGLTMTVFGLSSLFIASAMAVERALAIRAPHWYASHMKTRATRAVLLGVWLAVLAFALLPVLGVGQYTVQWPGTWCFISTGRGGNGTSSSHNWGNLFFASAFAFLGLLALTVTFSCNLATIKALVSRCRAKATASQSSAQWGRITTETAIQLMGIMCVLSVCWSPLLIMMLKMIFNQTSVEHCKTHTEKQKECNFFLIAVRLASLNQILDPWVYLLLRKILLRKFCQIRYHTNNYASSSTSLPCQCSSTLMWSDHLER

[7] = target: Prostaglandin D2 receptor (Homo sapiens) (UniProt Q13258); experiment: Displacement of radioligand from human DP receptor
Cytochrome P450 1A2 = target: T4, Cytochrome P450 1A2 (Homo sapiens, UniProt P05177); experiment: Inhibition of CYP1A2; format: ADME
T4 sequence (P05177 whole entry): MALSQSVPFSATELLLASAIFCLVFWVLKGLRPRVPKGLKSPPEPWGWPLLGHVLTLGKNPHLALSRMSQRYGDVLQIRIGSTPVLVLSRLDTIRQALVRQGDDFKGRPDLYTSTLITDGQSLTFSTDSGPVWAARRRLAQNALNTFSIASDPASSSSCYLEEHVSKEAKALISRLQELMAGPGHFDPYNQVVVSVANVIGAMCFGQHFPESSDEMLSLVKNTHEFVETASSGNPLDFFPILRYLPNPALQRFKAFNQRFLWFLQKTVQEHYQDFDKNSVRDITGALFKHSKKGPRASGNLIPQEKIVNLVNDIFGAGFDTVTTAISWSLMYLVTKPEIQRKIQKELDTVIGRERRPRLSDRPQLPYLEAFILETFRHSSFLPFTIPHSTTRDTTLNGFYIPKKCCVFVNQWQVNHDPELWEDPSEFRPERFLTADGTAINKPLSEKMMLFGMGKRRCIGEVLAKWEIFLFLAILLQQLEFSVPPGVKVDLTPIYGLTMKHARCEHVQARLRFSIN

[8] = target: Prostaglandin F2-alpha receptor (Homo sapiens, UniProt P43088); experiment: Displacement of radioligand from human FP receptor
[9] = target: T5, Prostaglandin E2 receptor EP3 subtype (Rattus norvegicus, UniProt P34980); experiment: Inhibition of rat EP3 receptor
T5 sequence (P34980 whole entry): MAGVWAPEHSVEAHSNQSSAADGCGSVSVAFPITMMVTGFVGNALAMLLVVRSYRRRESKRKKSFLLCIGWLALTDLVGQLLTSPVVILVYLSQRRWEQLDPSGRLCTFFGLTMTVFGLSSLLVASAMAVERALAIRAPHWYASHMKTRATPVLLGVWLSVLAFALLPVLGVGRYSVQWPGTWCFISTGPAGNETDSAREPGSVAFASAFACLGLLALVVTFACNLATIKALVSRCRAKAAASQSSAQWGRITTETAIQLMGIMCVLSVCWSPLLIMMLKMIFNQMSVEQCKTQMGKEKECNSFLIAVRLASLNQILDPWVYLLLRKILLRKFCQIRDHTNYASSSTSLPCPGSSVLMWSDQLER

Thromboxane A2 receptor = target: T6, Thromboxane A2 receptor (Homo sapiens, UniProt P21731); experiment: Displacement of radioligand from human TP receptor
T6 sequence (P21731 whole entry): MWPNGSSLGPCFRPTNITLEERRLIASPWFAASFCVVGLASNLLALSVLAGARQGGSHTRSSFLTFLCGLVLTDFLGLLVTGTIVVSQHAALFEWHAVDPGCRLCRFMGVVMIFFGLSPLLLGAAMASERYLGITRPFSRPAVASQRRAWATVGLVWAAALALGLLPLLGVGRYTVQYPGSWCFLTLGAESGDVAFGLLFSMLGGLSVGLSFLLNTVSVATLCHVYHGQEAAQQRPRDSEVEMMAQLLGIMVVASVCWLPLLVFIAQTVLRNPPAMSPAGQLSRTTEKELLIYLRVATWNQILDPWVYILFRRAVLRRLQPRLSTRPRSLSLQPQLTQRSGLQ

Prostaglandin E2 receptor EP4 subtype, sequence (P35408 whole entry): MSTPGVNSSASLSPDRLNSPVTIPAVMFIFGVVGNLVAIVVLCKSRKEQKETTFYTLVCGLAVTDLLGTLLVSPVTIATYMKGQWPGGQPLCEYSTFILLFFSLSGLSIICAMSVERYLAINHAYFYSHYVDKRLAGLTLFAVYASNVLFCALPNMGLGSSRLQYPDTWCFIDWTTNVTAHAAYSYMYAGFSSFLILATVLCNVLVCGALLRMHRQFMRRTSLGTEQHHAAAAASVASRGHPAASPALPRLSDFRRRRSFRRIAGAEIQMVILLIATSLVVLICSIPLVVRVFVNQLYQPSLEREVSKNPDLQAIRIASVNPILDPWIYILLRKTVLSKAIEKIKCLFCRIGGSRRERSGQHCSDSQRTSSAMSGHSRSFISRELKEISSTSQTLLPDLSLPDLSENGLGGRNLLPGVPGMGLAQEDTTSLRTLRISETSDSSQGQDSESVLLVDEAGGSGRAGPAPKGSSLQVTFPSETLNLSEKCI
Prostaglandin F2-alpha receptor, sequence (P43088 whole entry): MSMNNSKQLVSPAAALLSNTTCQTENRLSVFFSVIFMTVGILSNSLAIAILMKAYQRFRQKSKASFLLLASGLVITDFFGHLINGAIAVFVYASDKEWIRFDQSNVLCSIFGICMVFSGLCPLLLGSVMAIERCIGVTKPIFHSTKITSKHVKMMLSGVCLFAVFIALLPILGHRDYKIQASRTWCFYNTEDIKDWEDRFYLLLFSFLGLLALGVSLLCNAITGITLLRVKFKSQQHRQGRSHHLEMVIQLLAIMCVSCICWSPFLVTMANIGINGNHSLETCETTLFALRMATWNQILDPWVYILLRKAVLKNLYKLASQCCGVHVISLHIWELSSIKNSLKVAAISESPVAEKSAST
Prostaglandin D2 receptor (Homo sapiens), sequence (Q13258 whole entry, looked up): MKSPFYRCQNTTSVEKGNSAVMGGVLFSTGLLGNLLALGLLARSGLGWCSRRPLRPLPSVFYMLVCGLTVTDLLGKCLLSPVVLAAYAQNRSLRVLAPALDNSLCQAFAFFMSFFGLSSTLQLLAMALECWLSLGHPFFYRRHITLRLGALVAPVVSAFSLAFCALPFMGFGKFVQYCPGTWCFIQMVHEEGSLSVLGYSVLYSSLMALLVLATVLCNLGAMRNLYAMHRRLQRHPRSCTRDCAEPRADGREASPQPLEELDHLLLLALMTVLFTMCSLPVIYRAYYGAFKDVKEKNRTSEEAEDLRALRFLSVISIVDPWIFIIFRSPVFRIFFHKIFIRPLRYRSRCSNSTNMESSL
Prostaglandin G/H synthase 1, sequence (P23219 whole entry): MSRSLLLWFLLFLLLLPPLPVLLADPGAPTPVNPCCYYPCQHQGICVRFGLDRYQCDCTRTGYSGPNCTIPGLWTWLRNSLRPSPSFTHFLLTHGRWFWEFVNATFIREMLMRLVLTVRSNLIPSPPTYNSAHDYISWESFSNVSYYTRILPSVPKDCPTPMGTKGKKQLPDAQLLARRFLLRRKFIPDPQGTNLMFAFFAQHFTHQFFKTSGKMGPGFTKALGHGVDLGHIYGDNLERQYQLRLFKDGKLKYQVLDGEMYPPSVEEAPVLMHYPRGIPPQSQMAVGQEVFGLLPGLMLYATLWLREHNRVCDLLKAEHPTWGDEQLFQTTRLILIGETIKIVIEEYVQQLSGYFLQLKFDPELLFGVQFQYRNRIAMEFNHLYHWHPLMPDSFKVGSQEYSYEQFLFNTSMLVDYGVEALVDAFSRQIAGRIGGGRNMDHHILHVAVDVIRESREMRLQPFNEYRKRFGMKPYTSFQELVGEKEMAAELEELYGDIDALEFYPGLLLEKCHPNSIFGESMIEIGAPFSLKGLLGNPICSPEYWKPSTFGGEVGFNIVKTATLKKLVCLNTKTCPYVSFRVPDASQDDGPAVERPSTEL
Prostaglandin E2 receptor EP2 subtype, sequence (P43116 whole entry): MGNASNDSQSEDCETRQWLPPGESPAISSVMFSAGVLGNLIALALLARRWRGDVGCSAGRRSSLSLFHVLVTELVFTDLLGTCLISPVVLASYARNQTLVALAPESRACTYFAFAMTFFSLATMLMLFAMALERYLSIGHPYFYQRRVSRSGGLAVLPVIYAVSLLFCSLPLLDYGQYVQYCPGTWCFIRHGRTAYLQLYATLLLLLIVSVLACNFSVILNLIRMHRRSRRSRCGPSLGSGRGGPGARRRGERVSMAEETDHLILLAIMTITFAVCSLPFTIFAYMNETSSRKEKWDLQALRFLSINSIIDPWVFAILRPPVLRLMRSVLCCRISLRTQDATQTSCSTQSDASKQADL

With `CCc1cccc(NC(=O)Nc2cccn(Cc3ccccc3Cl)c2=O)c1` the Ki [1] was greater than 10 µM, the Ki [2] was greater than 10 µM and the Ki [3] was greater than 100 µM. For the same compound, the Ki [4] was greater than 10 µM, the Ki [5] was greater than 100 µM and the Ki [6] was 0.0501 µM. The pKi [7] was less than 5, the Ki (Cytochrome P450 1A2) was 2 µM and the Ki [8] was greater than 10 µM. For the same compound, the Ki [9] was 0.158 µM and the Ki (Thromboxane A2 receptor) was greater than 10 µM.
